These results are taken from publication PMC8900268 (Journal of medicinal chemistry, 2021).

In assay [1] the test system is MOLT-4 cells. Nature of the assay: MTS cell viability assay in MOLT-4 cells. Format: cell-based. The conditions noted are these: Homo sapiens, MOLT-4, 48 h, read-out: IC50, cell-killing potency in MOLT-4. A general note: Tetrazolium assays rely on reduction of a dye to a coloured formazan, in cell work by metabolically active cells.
A further assay deals with RS4;11 cells. Briefly: MTS cell viability assay in RS4. Format: cell-based.
A further assay deals with BCL-XL (Homo sapiens, UniProt P40337+Q07817). Briefly: AlphaScreen displacement binding assay, BCL-XL. The conditions noted are these: displacement of Biotin-Bad. In general terms: Bead proximity is the source of the signal in Alpha formats.
The target of another assay is BCL-2 (Homo sapiens, UniProt P10415+P40337). Briefly: AlphaScreen displacement binding assay, BCL-2. The conditions noted are these: displacement of Biotin-Bim.
The target in assay [2] is {BCL-2:compound:VCB} ternary complexes (Homo sapiens, UniProt P10415+P40337). Briefly: NanoBRET ternary complex formation with BCL-2 and VCB in live 293T cells. Particulars: 6 h. In kind it is cell-based. The essentials: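 HEK 293T cells were transfected with 1 μg HaloTag-VHL, 10 ng HiBit-BCL-2 and 10 ng LgBit. After 24 h, 2×10^4 cells/well were placed in phenol-red-free Opti-MEM with 4% FBS ± HaloTag NanoBRET 618 ligand overnight at 37 °C. Serially diluted test compound was added for 6 h, then Nano-Glo substrate. mBRET ratio calculated. Mean ± s.e.m. of two independent experiments in triplicate.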
For orientation: In BRET a luciferase serves as donor, and the signal depends on an acceptor being close.

A further assay deals with BCL-2:Bim interaction (Homo sapiens, UniProt P10415). Briefly: Co-immunoprecipitation of Bim with BCL-2 in RS4. In kind it is cell-based. Particulars: RS4;11 cells, 12 h, immunoprecipitation with BCL-2. The essentials:
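RS4;11 cells were treated with test compound for 12 h, ±VHL-032. Lysis in IP buffer with protease/phosphatase inhibitors, then 15000 rpm spin. 1 mg lysate was precleared with mouse IgG and protein A/G agarose for 1 h at 4 °C. IP with 2 μg anti-BCL-2 (or IgG) overnight at 4 °C, then beads for 2 h. After three washes, immunoblotted for Bim. Inputs probed for Bim, BCL-2 and β-actin. Two independent experiments.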

Assay [3] has as its system MOLT-4 cells. Particulars: ref 10a; cited from earlier work.
The test system of a further assay is human platelets. Particulars: earlier study; ref 10a; cited from earlier work.

The structures appear in SMILES notation.

Regarding `Cc1ncsc1-c1ccc([C@H](C)NC(=O)[C@@H]2C[C@@H](O)CN2C(=O)[C@@H](NC(=O)CCCCCC(=O)N2CCN(CC[C@H](CSc3ccccc3)Nc3ccc(S(=O)(=O)NC(=O)c4ccc(N5CCN(CC6=C(c7ccc(Cl)cc7)CCC(C)(C)C6)CC5)cc4)cc3S(=O)(=O)C(F)(F)F)CC2)C(C)(C)C)cc1` [DT2216], the IC50 (usually the concentration needed to halve the response being measured) was found to be 75.3 ± 9.1 nM in the assay on MOLT-4 cells [1] and 212 ± 27.4 nM with RS4;11 cells (Homo sapiens, RS4-11, 48 h, read-out: IC50, cell-killing potency in RS4;11). Besides, the “activity loss (IC50 change) after pre-treatment with VHL-032” value in the assay with RS4;11 cells (RS4;11 cells, 48 h, pre-treatment with VHL-032 (10 μM)) is recorded as “no significant IC50 value changes”. Also, the Kd (commonly the concentration at which binding is half-saturated) at BCL-XL (Kd BCL-XL w VHL, ternary binding, with GST-VCB) came out at 2.18 ± 0.51 nM; at BCL-XL (Kd BCL-XL w/o VHL, binary binding, without VCB) it was 7.58 ± 0.62 nM; at BCL-2 (Kd BCL-2 w VHL, ternary binding, with GST-VCB) it was 1.46 ± 0.41 nM; at BCL-2 (Kd BCL-2 w/o VHL, binary binding, without VCB), 2.25 ± 0.33 nM. Moreover, in assay [2], the “formation of {BCL-2:compound:VCB} ternary complexes in live cells” value was “could not”. Also, on BCL-2:Bim interaction, the “effect on BCL-2:Bim interaction” value was “minimal effect”. In the assay on MOLT-4 cells [3], the “fold more potent than warhead ABT-263 against MOLT-4” value is on record as 4 fold. In the assay on human platelets, the “selectivity for MOLT-4 over human platelets” value is on record as ~ 200 fold.
